Here are results for 26 molecules from ChEMBL document CHEMBL1138144 (J Med Chem, 2006).

Each structure is given as a SMILES string.

The target in test [1] is T1, Sodium-dependent dopamine transporter (Homo sapiens, UniProt Q01959). The test is described as follows: Displacement of [125I]RTI-55 from human DAT expressed in HEK293 cells. The test is classed as cell-based. In a few lines: (§1)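 Membranes from HEK293 cells expressing hDAT or hSERT, grown to 80% confluence, lysed in 2 mM HEPES/1 mM EDTA, spun and resuspended in 0.32 M sucrose. About 10–15 µg protein preincubated 10 min with compound in Krebs-HEPES pH 7.4 (0.1% DMSO final). Filtered on GF/C. Non-specific binding: 5 µM mazindol (DAT) or 5 µM imipramine (SERT). Duplicates, 2–3 experiments, IC50 converted to Ki by Cheng-Prusoff.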
For orientation: Displacement assays read how much labelled ligand stays bound in the presence of the test substance.

Test [2] has as its target T1, Sodium-dependent dopamine transporter. The test is described as follows: Inhibition of [3H] dopamine uptake into human DAT expressed in HEK293 cells. The test is classed as functional, cell-based. The method in brief: (§2)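 Confluent HEK293 cells expressing hDAT or hSERT, scraped into Krebs-HEPES. Preincubated 10 min at 25°C with compound (0.1% DMSO final). Uptake started with [3H]dopamine or [3H]serotonin (20 nM final) and stopped after 10 min by filtration on PEI-soaked GF/C filters. Non-specific uptake: 5 µM mazindol (DAT) or 5 µM imipramine (SERT). IC50 from triplicate 6-concentration curves, 2–3 independent determinations.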

The target of test [3] is T2, Sodium-dependent serotonin transporter (Homo sapiens, UniProt P31645). Description: Displacement of [125I]RTI-55 from human SERT expressed in HEK293 cells. The class given is cell-based. The method in brief:
as §1

Test [4] has as its target T2, Sodium-dependent serotonin transporter. Description: Inhibition of [3H] serotonin uptake into human SERT expressed in HEK293 cells. The test is classed as functional, cell-based. The method in brief: as §2
Test [5] has as its target T3, Sodium-dependent noradrenaline transporter (Homo sapiens, UniProt P23975). The test is described as follows: Displacement of [125I]RTI-55 from human NET expressed in HEK293 cells. The class given is cell-based.
Test [6] deals with T3, Sodium-dependent noradrenaline transporter. Description: Inhibition of [3H] norepinephrine uptake into human NET expressed in HEK293 cells. The class given is functional, cell-based.

As a reminder, the Ki is a measure of affinity in units of concentration, obtained from inhibition or displacement. A higher Ki goes with a looser hold on the target. One may read the IC50 as the midpoint of a concentration-inhibition curve. A low value points to greater potency.

T3 sequence (P23975 whole entry): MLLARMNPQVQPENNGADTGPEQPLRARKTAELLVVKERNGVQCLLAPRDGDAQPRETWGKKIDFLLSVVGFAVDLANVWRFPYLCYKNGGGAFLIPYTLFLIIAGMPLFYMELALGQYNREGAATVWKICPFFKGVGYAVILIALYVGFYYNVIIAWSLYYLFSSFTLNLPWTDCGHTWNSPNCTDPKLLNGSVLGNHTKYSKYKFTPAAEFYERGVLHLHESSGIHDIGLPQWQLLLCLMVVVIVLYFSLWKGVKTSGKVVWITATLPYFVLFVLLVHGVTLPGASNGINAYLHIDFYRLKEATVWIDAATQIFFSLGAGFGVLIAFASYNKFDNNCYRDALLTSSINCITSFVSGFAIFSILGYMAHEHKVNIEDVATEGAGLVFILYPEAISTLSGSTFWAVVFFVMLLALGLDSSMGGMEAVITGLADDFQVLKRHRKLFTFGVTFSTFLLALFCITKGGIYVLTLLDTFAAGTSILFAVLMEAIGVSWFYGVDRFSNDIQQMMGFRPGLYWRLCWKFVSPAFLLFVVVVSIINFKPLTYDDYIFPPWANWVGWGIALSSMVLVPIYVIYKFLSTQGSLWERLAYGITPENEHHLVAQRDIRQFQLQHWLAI
T1 sequence (Q01959 whole entry): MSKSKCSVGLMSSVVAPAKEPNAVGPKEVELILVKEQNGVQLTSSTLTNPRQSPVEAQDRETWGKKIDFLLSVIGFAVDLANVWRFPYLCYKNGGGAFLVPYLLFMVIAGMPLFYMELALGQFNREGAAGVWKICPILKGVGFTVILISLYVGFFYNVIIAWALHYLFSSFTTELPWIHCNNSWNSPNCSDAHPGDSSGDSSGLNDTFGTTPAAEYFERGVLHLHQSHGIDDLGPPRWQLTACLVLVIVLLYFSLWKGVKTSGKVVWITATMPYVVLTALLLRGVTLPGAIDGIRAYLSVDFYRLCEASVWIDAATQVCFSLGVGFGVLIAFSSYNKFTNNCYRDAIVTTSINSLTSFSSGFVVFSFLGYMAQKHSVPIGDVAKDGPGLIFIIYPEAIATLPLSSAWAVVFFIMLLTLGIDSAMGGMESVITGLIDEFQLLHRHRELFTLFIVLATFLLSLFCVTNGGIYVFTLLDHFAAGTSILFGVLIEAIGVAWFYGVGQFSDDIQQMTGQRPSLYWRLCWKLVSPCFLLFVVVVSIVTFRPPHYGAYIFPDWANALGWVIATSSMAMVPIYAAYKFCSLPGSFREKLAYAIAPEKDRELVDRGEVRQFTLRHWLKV
T2 sequence (P31645 whole entry): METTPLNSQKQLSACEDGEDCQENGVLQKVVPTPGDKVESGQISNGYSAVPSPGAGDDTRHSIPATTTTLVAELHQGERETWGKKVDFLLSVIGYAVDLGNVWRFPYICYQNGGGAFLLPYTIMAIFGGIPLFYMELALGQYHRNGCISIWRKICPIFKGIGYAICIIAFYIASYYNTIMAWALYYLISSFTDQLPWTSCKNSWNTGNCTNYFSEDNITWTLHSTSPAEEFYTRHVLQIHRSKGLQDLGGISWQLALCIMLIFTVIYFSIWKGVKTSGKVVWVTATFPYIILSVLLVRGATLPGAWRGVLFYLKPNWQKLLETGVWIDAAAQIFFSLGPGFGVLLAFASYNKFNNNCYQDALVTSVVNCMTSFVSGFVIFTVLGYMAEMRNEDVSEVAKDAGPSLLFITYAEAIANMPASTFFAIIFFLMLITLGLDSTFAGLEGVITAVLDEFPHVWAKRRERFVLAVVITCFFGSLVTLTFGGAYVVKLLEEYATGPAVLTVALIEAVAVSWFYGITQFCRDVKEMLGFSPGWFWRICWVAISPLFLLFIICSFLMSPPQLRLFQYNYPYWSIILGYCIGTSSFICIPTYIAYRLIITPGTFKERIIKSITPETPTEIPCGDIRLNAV

Turning to `CCCC(C(=O)c1ccc(C(=O)OC)cc1)N1CCCC1` (configuration not stated), the Ki in test [1] was 360 nM; in test [3] it was 3650 nM; in test [5], 1140 nM. The IC50 in test [2] came out at 154 nM; in test [4], 2350 nM.

Turning to `CCCC(C(=O)c1ccc(-c2ccco2)cc1)N1CCCC1` (configuration not stated), the Ki in test [1] turned out to be 105 nM; in test [3], 3330 nM; in test [5], 95 nM. Moreover, the results for the IC50 in test [2], in test [4] and in test [6] were 122 nM, 2180 nM and 93 nM, respectively.

In the case of `CCCC(CN1CCCC1)C(=O)c1ccc(Cl)c(Cl)c1` (configuration not stated), the inhibition constant (Ki) in test [1] is 1530 nM; in test [3], 630 nM; in test [5] it was over 10000 nM. Further, the IC50 in test [2] stood at 2900 nM; in test [4], 710 nM.

`CCC(C(=O)c1ccc(Cl)c(Cl)c1)N1CCCC1` (configuration not stated): the results for the Ki in test [3] and in test [5] were 810 nM and 262 nM, respectively. Further, the IC50 in test [4] was determined as 441 nM; in test [6], 18.5 nM.

Regarding `C=CCC(C(=O)c1ccc(Cl)c(Cl)c1)N1CCCC1` (configuration not stated), the Ki in test [1] was determined as 39.9 nM; in test [3], 1060 nM; in test [5], 509 nM. Also, the IC50 came out at 18.3 nM in test [2], 440 nM in test [4] and 24.9 nM in test [6].

In the case of `Cc1ccc(C(=O)C(CC(C)C)N2CCCC2)cc1` (configuration not stated), the inhibition constant (Ki) was 13.7 nM in test [1], 2870 nM in test [3] and 259 nM in test [5]. For the same molecule, the concentration for half-maximal inhibition (IC50) in test [2] came out at 5.9 nM; in test [4], 2040 nM; in test [6], 18 nM.

Consider `C=CCC(C(=O)c1ccc(C)cc1)N1CCCC1` (configuration not stated), for which the Ki is 90.5 nM in test [1], over 10000 nM in test [3] and 1400 nM in test [5]. Further, the concentration for half-maximal inhibition (IC50) in test [2] came to 55 nM; in test [6], 88 nM.

In the case of `CCCC(C(=O)c1ccc(I)cc1)N1CCCC1` (configuration not stated), the figures for the inhibition constant Ki in test [1], in test [3] and in test [5] were 81.4 nM, 301 nM and 310 nM, respectively. Further, the IC50 in test [2] was 32 nM; in test [4], 197 nM; in test [6], 46.5 nM.

With `CCCC(C(=O)c1ccc(C#N)cc1)N1CCCC1` (configuration not stated), the Ki is 5900 nM in test [1], over 10000 nM in test [3] and over 10000 nM in test [5]. Inhibition in test [2] was half-maximal at 1000 nM (IC50).

For the molecule `CCCC(CN1CCCC1)C(=O)c1ccc(C)cc1` (configuration not stated), the values for the Ki in test [1], in test [3] and in test [5] were over 10000 nM, 4100 nM and over 10000 nM, respectively. In addition, 4800 nM corresponded to half-maximal inhibition in test [4] (IC50).

Regarding `CCCC(C(=O)c1ccc(O)c(O)c1)N1CCCC1` (configuration not stated), the Ki in test [1] was 84 nM; in test [3], over 10000 nM; in test [5], 219 nM. Moreover, the IC50 in test [2] came out at 42 nM; in test [6], 7.6 nM.

In the case of `CCCC(C(=O)c1ccc(Cl)c(Cl)c1)N1CCCC1` (configuration not stated), the values for the inhibition constant (Ki) in test [1], in test [3] and in test [5] were 11.5 nM, 199 nM and 37.8 nM, respectively. Also, the IC50 was determined as 43 nM in test [2], 600 nM in test [4] and 21 nM in test [6].

For the molecule `CCCC(C(=O)c1ccc(CO)cc1)N1CCCC1` (configuration not stated), the Ki is 48.7 nM in test [1], over 10000 nM in test [3] and 150 nM in test [5]. Also, the IC50 in test [2] came out at 44.3 nM; in test [6] it was 12.4 nM.

`CCCC(C(=O)c1ccc(F)cc1)N1CCCC1` (configuration not stated): the Ki in test [1] was 82 nM; in test [3], over 10000 nM; in test [5] it was 830 nM. In addition, the IC50 in test [2] turned out to be 185 nM; in test [6] it was 171 nM.

`CCCC(C(=O)c1ccc(Cl)c(Cl)c1)N1CCCCC1` (configuration not stated): the Ki in test [1] worked out at 144 nM; in test [3], 2460 nM; in test [5] it was 2350 nM. Also, the IC50 in test [2] is 666 nM; in test [4], over 10000 nM; in test [6], 800 nM.

With `CC#Cc1ccc(C(=O)C(CCC)N2CCCC2)cc1` (configuration not stated), the inhibitory constant (Ki) in test [1] amounted to 61 nM; in test [3] it was 6700 nM; in test [5], 69.8 nM. The IC50 in test [2] was 11.8 nM; in test [4], 3300 nM; in test [6], 19.3 nM.

Turning to `CCCCNC(CCC)C(=O)c1ccc(Cl)c(Cl)c1` (configuration not stated), the Ki worked out at 520 nM in test [1], 5080 nM in test [3] and 4200 nM in test [5]. Moreover, the IC50 in test [2] was 1190 nM; in test [4] it was over 10000 nM; in test [6], 2520 nM.

With `CCCC(C(=O)c1ccccc1)N1CCCC1` (configuration not stated), the Ki was 33.7 nM in test [1], over 10000 nM in test [3] and 199 nM in test [5]. In addition, the IC50 in test [2] is 52.3 nM; in test [6], 56 nM.

On to `C#CCC(C(=O)c1ccc(C)cc1)N1CCCC1` (configuration not stated), for which the Ki in test [1] was 2310 nM; in test [3], over 10000 nM; in test [5], 4100 nM. Besides, the results for the IC50 in test [2] and in test [6] were 231 nM and 350 nM, respectively.

With `CCCC(C(=O)c1ccc(-c2cccn2C)cc1)N1CCCC1` (configuration not stated), the Ki in test [1] was 3850 nM; in test [3] it was over 10000 nM; in test [5], over 10000 nM. Also, the IC50 in test [2] is 5400 nM.

For the molecule `CCCC(C(=O)c1ccc([N+](=O)[O-])cc1)N1CCCC1` (configuration not stated), the Ki in test [1] amounted to 266 nM; in test [3], 2460 nM; in test [5], 2690 nM. Further, the IC50 in test [2] turned out to be 1110 nM; in test [4], 1110 nM; in test [6], 531 nM.

`CCC[C@H](C(=O)c1ccc(C)cc1)N1CCCC1` showed a concentration for half-maximal inhibition (IC50) in test [2] of 1790 nM. In addition, the Ki in test [3] and in test [5] was over 10000 nM each time.

For `CCCC(C(=O)c1ccc(OC)c(OC)c1)N1CCCC1` (configuration not stated), the Ki in test [1] is over 10000 nM; in test [3], 7460 nM; in test [5] it was over 10000 nM. For the same molecule, the concentration for half-maximal inhibition (IC50) in test [4] came to 1540 nM.

Take `CCCC(C(=O)c1cccc(I)c1)N1CCCC1` (configuration not stated): the Ki in test [1] turned out to be 109 nM; in test [3], 1400 nM; in test [5], 670 nM. For the same molecule, the IC50 was determined as 52 nM in test [2], 1070 nM in test [4] and 81 nM in test [6].

Consider `CCCC(C(O)c1ccc(C)cc1)N1CCCC1` (mixture of isomers), for which the Ki in test [1], in test [3] and in test [5] was over 10000 nM in each case.

Turning to `CCCC(C(=O)c1ccc(C)cc1)N1CCCC1` (configuration not stated) [PYROVALERONE], the inhibition constant (Ki) in test [1] stood at 21.4 nM; in test [3] it was 3770 nM; in test [5] it was 195 nM. The figures for the IC50 in test [2], in test [4] and in test [6] were 52 nM, 2780 nM and 28.3 nM, respectively.
